These results are taken from PMC3171643 (ACS combinatorial science, 2011).

pKd: −log10 of the molar value.

The target of test [1] is GST-Cn (catalytic domain of human Cn) (Homo sapiens, UniProt Q08209). The format is binding. The following applies: Cn 5 μM, TMR-labeled peptide 100 nM. A digest of the protocol: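 Human Cn catalytic domain as a GST fusion, expressed in E. coli BL21 and glutathione-Sepharose purified. Single-bead-released TAMRA-labeled cyclic peptide (100 nM) was incubated with 5 μM GST-Cn for 2 h at room temperature in 20 mM HEPES pH 7.4, 150 mM NaCl, 2 mM magnesium acetate, 0.1% BSA. Anisotropy was read at ex 545/em 585 nm and expressed as % increase over the peptide without Cn.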

In a further test the target is Cn. As to conditions: cited from earlier work.
The target in test [2] is Calcineurin (Homo sapiens) (UniProt Q08209). The following applies: cited from earlier work.

Take `CN(C)c1ccc2c(-c3ccccc3C(=O)[O-])c3ccc(N(C)C)cc3[o+]c2c1` [free TMR, tetramethylrhodamine]: the “percentage of FA increase (relative to the control without Cn)” value in test [1] was “less than 20%”.

Broadly, the pKd is −log10 of the Kd, conventionally taken in molar units. On to MAPGHPVIVITGPHEE, for which the pKd on Cn (VIVIT peptide binding to Cn) is 6.30. The “fold higher affinity for Cn than the native sequence” value in the test on Cn is 50 fold.

As for VIVIT peptide, in test [2], the pKd is 6.30.
